Measured values from ChEMBL document CHEMBL3097991, “A novel indigoid anti-tuberculosis agent” (Bioorg Med Chem Lett, 2014).
Converted amounts (≈) assume the structure as drawn.

How the values were obtained:
[1] = test system: Mycobacterium tuberculosis; assay: Antimicrobial activity against Mycobacterium tuberculosis H37Rv in presence of 10% FBS; format: functional
[2] = test system: Mycolicibacterium smegmatis; assay: Antimicrobial activity against Mycobacterium smegmatis; format: functional
[3] = test system: Mycobacterium tuberculosis; assay: Antimicrobial activity against Mycobacterium tuberculosis H37Rv in presence of 4% BSA; format: functional
[4] = test system: Mycobacterium tuberculosis; assay: Antimicrobial activity against Mycobacterium tuberculosis H37Rv by low oxygen recovery assay; format: functional
Procedure, shortened: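 MIC determined against M. tuberculosis H37Rv held in the non-replicating phenotype under low oxygen, with growth assessed after recovery.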

[5] = test system: Vero; assay: Cytotoxicity against african green monkey Vero cells; format: cell-based; details: Chlorocebus sabaeus
[6] = test system: Mycobacterium tuberculosis; assay: Antimicrobial activity against Mycobacterium tuberculosis H37Rv infected in african green monkey Vero cells; format: functional
[7] = test system: Mycobacterium tuberculosis; assay: Ratio of MIC for Mycobacterium tuberculosis H37Rv by low oxygen recovery assay to MIC for Mycobacterium tuberculosis H37Rv; format: functional
[8] = test system: Mycobacterium tuberculosis; assay: Ratio of MIC for Mycobacterium tuberculosis H37Rv in presence of 4% BSA to MIC for Mycobacterium tuberculosis H37Rv; format: functional
[9] = test system: Mycobacterium tuberculosis; assay: Ratio of MIC for Mycobacterium tuberculosis H37Rv in presence of 10% FBS to MIC for Mycobacterium tuberculosis H37Rv; format: functional
[10] = test system: Staphylococcus aureus; assay: Antimicrobial activity against Staphylococcus aureus; format: functional
[11] = test system: Escherichia coli; assay: Antimicrobial activity against Escherichia coli; format: functional
[12] = test system: Candida albicans; assay: Antimicrobial activity against Candida albicans; format: functional

| Compound | MIC [1] [µM] | MIC [2] [µM] | MIC [3] [µM] | MIC [4] [µM] | IC50 [5] [µM] | MIC [6] [µM] | Ratio [7] | Ratio [8] | Ratio [9] | MIC [10] [µM] | MIC [11] [µM] | MIC [12] [µM] |
| --- | --- | --- | --- | --- | --- | --- | --- | --- | --- | --- | --- | --- |
| CO[C@H]1/C=C/O[C@@]2(C)Oc3c(C)c(O)c4c(O)c(c(/C=N/N5CCN(C)CC5)c(O)c4c3C2=O)NC(=O)/C(C)=C\C=C\[C@H](C)[C@H](O)[C@@H](C)[C@@H](O)[C@@H](C)[C@H](OC(C)=O)[C@@H]1C [RIFAMPIN] | 0.21 | 16.7 (≈ 13.7 µg/mL) | 0.089 | 0.49 (≈ 0.403 µg/mL) | > 182 | 0.038 (≈ 0.0313 µg/mL) |  |  |  |  |  |  |
| O=C1/C(=C2\Nc3ccccc3C2=O)Nc2ccccc21 [INDIGO] |  |  |  |  |  | > 32 |  |  |  |  |  |  |
| O=C1Nc2ccccc2/C1=C1/Nc2ccccc2C1=O [INDIRUBIN] |  |  |  |  |  | > 32 |  |  |  |  |  |  |
| NNC(=O)c1ccncc1 [ISONIAZID] | 0.24 | 18.9 (≈ 2.59 µg/mL) | 0.45 | > 100 | > 100 | 0.22 (≈ 0.0302 µg/mL) |  |  |  |  |  |  |
| O=C1Nc2ccccc2/C1=C1\C(=O)Nc2ccccc21 [ISOINDIGO] |  |  |  |  |  | 27 (≈ 7.08 µg/mL) |  |  |  |  |  |  |
| O=C1C=Cc2nocc2/C1=C1/Nc2ccccc2C1=O | 0.57 | > 50 | 2.1 | 5.3 (≈ 1.4 µg/mL) | > 32 | 0.57 (≈ 0.151 µg/mL) | 10 | 3.7 | 1 | > 50 | > 50 | > 50 |
